Data published in ChEMBL document CHEMBL2331079, “Antibacterial and antiplasmodial constituents of Beilschmiedia cryptocaryoides” (J Nat Prod, 2013).
pIC50: −log10 of the molar value. Converted amounts (≈) assume the structure as drawn.

Assays:
[1] = test system: Stutzerimonas stutzeri; test: Antibacterial activity against Pseudomonas stutzeri A1501 by paper disk diffusion method; assay type: functional
In short: (§1)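 Strains taken from the lab's own culture collection. Tested by paper disk diffusion, following the group's earlier published method. Each MIC was determined in triplicate.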

[2] = test system: Escherichia coli; test: Antibacterial activity against Escherichia coli 6r3 by paper disk diffusion method; assay type: functional; in short: as §1
[3] = test system: Serratia plymuthica; test: Antibacterial activity against Serratia plymuthica C48 by paper disk diffusion method; assay type: functional; in short: as §1
[4] = test system: Acinetobacter calcoaceticus; test: Antibacterial activity against Acinetobacter calcoaceticus DSM 586 by paper disk diffusion method; assay type: functional; in short: as §1
[5] = test system: Plasmodium falciparum; test: Antiplasmodial activity against chloroquine-sensitive Plasmodium falciparum NF54 after 48 hrs by [3H]-hypoxanthine incorporation assay; assay type: functional, organism-based
In short: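 Asexual blood-stage parasites in hypoxanthine-free RPMI 1640 with HEPES, NaHCO3, neomycin and Albumax, in human A+ erythrocytes (2.5% hematocrit, 0.3% parasitemia). Eleven 3-fold dilutions (100 to 0.002 μg/mL) from DMSO stocks. Incubated at 37 °C in 4% CO2/3% O2/93% N2. 3H-hypoxanthine (0.5 μCi) added at 48 h, then 24 h more. Read by scintillation counting. IC50 is the mean of two independent assays.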

[6] = test system: L6; test: Cytotoxicity against rat L6 cells after 70 hrs by Alamar Blue assay; conditions: L6, 70 h

| Structure (SMILES) | MIC [1] | MIC [2] | MIC [3] | MIC [4] | pIC50 [5] | pIC50 [6] |
| --- | --- | --- | --- | --- | --- | --- |
| CC1(C)S[C@@H]2[C@H](NC(=O)[C@H](N)c3ccccc3)C(=O)N2[C@H]1C(=O)O [AMPICILLIN] | 20 µg/mL (≈ 57.2 µM) | 5 µg/mL (≈ 14.3 µM) | 20 µg/mL (≈ 57.2 µM) | 5 µg/mL (≈ 14.3 µM) | – | – |
| CCCCCC[C@@H]1[C@H]2C=C[C@H]3C(C(=O)O)=C[C@H](O)[C@@H]4C[C@@H]1[C@@H]2[C@H]43 [CRYPTOBEILIC ACID A] | > 50 µg/mL | 10 µg/mL (≈ 31.6 µM) | > 50 µg/mL | > 50 µg/mL | 4.75 | 4.23 |
| CCCCCC[C@@H]1[C@H]2C=C[C@H]3C(C(=O)O)=C[C@@H](O)[C@@H]4C[C@@H]1[C@@H]2[C@H]43 [CRYPTOBEILIC ACID B] | 10 µg/mL (≈ 31.6 µM) | 20 µg/mL (≈ 63.2 µM) | > 50 µg/mL | 20 µg/mL (≈ 63.2 µM) | 5.27 | 4.69 |
| O=C(O)C1=CC(=O)[C@@H]2C[C@H]3[C@H](Cc4ccc5c(c4)OCO5)[C@H]4C=C[C@@H]1[C@@H]2[C@H]43 [CRYPTOBEILIC ACID C] | > 50 µg/mL | > 50 µg/mL | > 50 µg/mL | > 50 µg/mL | 4.85 | 4.23 |
| CCCCCC[C@@H]1[C@H]2C=C[C@@H]3[C@@H]4[C@H]2[C@H]1C[C@H]4C=C[C@H]3C(=O)O [CRYPTOBEILIC ACID D] | > 50 µg/mL | 50 µg/mL (≈ 166 µM) | > 50 µg/mL | > 50 µg/mL | 4.97 | 4.21 |
| CN1CCN(c2cc3c(cc2F)c(=O)c(C(=O)O)cn3-c2ccc(F)cc2)CC1 [DIFLOXACIN] | 20 µg/mL (≈ 50.1 µM) | 5 µg/mL (≈ 12.5 µM) | 20 µg/mL (≈ 50.1 µM) | 5 µg/mL (≈ 12.5 µM) | – | – |
| COc1cc([C@@H]2c3cc4c(cc3[C@H](O)[C@H]3COC(=O)[C@H]23)OCO4)cc(OC)c1OC [PODOFILOX] | – | – | – | – | – | 8.10 |
| O=C(O)[C@@H]1C=C[C@@H]2C[C@H]3[C@H](Cc4ccc5c(c4)OCO5)[C@H]4C=C[C@@H]1[C@@H]2[C@H]43 [TSANGIBEILIN B] | > 50 µg/mL | 50 µg/mL (≈ 143 µM) | > 50 µg/mL | > 50 µg/mL | 5.09 | 4.67 |
